Measured values from ChEMBL document CHEMBL1131249, “Antimalarial cyclic peroxy ketals” (J Med Chem, 1998).

System: Plasmodium falciparum
Test: In vitro antimalarial activity against Plasmodium falciparum.
Type: functional, organism-based
Summary of the method: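 Method follows earlier published work. Each compound tested in quadruplicate. IC50 derived from fitted concentration–response curves. Artemisinin run as a concurrent control, with n = 20 for the control.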

`COC1(c2ccc(S(C)(=O)=O)cc2)C=CC2(CCCCCC2)OO1` (configuration not stated) showed an IC50 of 31 nM.

`COc1ccc(C2(OC)C=CC3(CCC3)OO2)cc1` (configuration not stated) was tested, and the IC50 was 160 nM.

For `COC1(c2ccc(S(C)(=O)=O)cc2)C=CC2(CCCCC2)OO1` (configuration not stated), the IC50 was 56 nM.

`COC1(c2ccc(OC(F)(F)F)cc2)C=CC2(CCCCCC2)OO1` (configuration not stated) gave an IC50 of 61 nM.

In the case of `COC1(c2ccccc2)C=CC2(CCCCCC2)OO1` (configuration not stated), the IC50 is reported as 220 nM.

`COC1(c2ccc(F)cc2)C=CC2(CCCCCC2)OO1` (configuration not stated) was tested, and the IC50 was 85 nM.

Work on `CCc1ccc(C2(OC)C=CC3(CCCCCC3)OO2)cc1` (configuration not stated) yielded an IC50 of 180 nM.

For `COC1(c2ccccc2)C=CC2(CCCC2)OO1` (configuration not stated), the IC50 was 190 nM.

`COC1(c2ccc([N+](=O)[O-])cc2)C=CC2(CCCCC2)OO1` (configuration not stated) showed an IC50 of 46 nM.

With `COc1ccc(C2(OC)C=CC3(CCCCCC3)OO2)cc1` (configuration not stated) the IC50 was 210 nM.

Work on `COC1(c2ccc(SC)cc2)C=CC2(CCCCC2)OO1` (configuration not stated) yielded an IC50 of 160 nM.

`COC1(c2ccccc2)C=CC2(CCCCC2)OO1` (configuration not stated) was tested, and the IC50 was 280 nM.

With `CC(C)OC1(c2ccc(Cl)cc2)C=CC2(CCCCCC2)OO1` (configuration not stated) the IC50 was 1100 nM.

With `COC1(c2ccc(Cl)cc2)C=CC2(CCCCC2)OO1` (configuration not stated) the IC50 was 100 nM.

In the case of `CC1(C)C=CC(O)(c2ccccc2)OO1` (configuration not stated), the IC50 is reported as greater than 2500 nM.

For `COC1(c2ccc(Cl)cc2)C=CC2(CCCCCC2)OO1` (configuration not stated), the IC50 was 58 nM.

Work on `COC1(c2ccc(SC)cc2)C=CC2(CCCCCC2)OO1` (configuration not stated) yielded an IC50 of 78 nM.

`COC1(c2ccc(F)cc2)C=CC2(CCCCC2)OO1` (configuration not stated) was tested, and the IC50 was 200 nM.

Compound `COc1ccc(C2(OC)C=CC3(CCCCC3)OO2)cc1` (configuration not stated) has an IC50 of 180 nM.

`COc1cc(C2(OC)C=CC3(CCCCCC3)OO2)cc(OC)c1OC` (configuration not stated) showed an IC50 of 120 nM.

Compound `COC1(c2ccccc2)C=CC(C)(C)OO1` (configuration not stated) has an IC50 of 1100 nM.

`C[C@@H]1CC[C@H]2[C@@H](C)C(=O)O[C@@H]3O[C@@]4(C)CC[C@@H]1[C@]32OO4` [ARTEMISININ] was tested, and the IC50 was 8.4 nM.
